Experimental findings from ChEMBL document CHEMBL4038327, “Inhibitory Kappa B Kinase α (IKKα) Inhibitors That Recapitulate Their Selectivity in Cells against Isoform-Related Biomarkers” (J Med Chem, 2017) are described below.

Some results are limits rather than exact numbers.

Test [1] has as its target T1, Inhibitor of nuclear factor kappa-B kinase subunit alpha (Mus musculus) (UniProt Q60680).
T1 sequence (whole entry): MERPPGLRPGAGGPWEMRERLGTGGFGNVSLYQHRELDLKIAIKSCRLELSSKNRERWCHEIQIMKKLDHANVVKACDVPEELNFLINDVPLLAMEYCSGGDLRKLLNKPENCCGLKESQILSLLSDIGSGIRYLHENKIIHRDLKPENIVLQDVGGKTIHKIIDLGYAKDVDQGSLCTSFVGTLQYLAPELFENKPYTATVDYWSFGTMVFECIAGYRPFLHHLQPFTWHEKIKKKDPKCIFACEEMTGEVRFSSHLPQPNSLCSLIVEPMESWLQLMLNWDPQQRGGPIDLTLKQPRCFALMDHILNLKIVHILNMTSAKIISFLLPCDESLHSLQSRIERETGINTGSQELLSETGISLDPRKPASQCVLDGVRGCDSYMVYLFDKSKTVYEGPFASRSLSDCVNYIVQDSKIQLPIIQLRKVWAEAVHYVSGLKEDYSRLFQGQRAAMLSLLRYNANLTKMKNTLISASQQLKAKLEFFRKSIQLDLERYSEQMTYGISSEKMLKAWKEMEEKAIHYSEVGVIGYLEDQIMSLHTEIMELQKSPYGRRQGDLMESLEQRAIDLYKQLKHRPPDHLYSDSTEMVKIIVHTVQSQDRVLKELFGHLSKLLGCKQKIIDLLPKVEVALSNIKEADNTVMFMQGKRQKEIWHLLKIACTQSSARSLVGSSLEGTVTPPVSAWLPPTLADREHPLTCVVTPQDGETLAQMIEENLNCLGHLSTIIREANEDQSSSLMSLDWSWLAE
As to the kind of experiment: Inhibition of IKKalpha in IKKbeta knockout mouse embryonic fibroblast cells harboring Adv.NF-kB.luc assessed as IL-1beta induced NF-kB transcriptional activation at 100 uM pretreated for 1 hr followed by IL-1beta stimulation for 6 hrs by luciferase reporter gene assay relative to control. Also on record: scale not given: the % may be the effect or the level left. The gist of the method:
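IKKβ knockout MEFs infected with Adv.NF-kB.luc (up to 300 pfu/cell, 24 h, 10% DMEM), replated and serum-starved 24 h. Pretreated 1 h with compound, then IL-1β (10 ng/mL) for 6 h. Lysis buffer contained 0.2 mM luciferin, and luminescence was read as RLU. Results are expressed as % of IL-1β + DMSO stimulation.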

For test [2], the target named is T2, Inhibitor of nuclear factor kappa-B kinase subunit alpha (Homo sapiens, UniProt O15111).
T2 sequence (O15111 whole entry): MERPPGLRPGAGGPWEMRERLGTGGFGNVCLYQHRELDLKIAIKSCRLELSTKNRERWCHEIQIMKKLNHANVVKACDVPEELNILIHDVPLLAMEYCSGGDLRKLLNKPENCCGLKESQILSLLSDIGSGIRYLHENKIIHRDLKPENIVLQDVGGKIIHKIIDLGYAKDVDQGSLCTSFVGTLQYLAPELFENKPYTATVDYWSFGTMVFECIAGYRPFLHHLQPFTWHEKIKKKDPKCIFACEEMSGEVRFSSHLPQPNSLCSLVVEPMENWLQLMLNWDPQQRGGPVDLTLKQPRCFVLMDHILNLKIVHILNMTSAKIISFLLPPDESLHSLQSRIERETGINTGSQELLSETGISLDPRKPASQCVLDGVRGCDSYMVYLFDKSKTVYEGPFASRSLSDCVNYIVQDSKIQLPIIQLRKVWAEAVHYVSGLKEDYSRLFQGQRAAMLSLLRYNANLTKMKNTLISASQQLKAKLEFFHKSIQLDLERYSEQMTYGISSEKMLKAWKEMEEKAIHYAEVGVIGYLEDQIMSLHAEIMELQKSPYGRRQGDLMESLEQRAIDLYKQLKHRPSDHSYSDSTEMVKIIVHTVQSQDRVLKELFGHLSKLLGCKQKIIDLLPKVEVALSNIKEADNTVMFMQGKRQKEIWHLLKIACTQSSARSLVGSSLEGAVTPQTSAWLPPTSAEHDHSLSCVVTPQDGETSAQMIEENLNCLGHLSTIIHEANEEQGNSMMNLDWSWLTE
The experiment in a line: Inhibition of recombinant human N-terminal GST-tagged IKKalpha (1 to 745 residues) expressed in baculovirus expression system using biotinylated IkBalpha as substrate after 60 mins by DELFIA.

The target of test [3] is Casein kinase I isoform delta (Homo sapiens) (UniProt P48730). As to the kind of experiment: Inhibition of recombinant human N-terminal GST-tagged CK1delta (1 to 294 residues) expressed in Escherichia coli at 10 uM relative to control. The gist of the method: (§1)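 Outsourced commercial kinase panel run at a single concentration, with duplicate assay points.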
Test [4] deals with Serine/threonine-protein kinase Chk2 (Homo sapiens) (UniProt O96017). As to the kind of experiment: Inhibition of N-terminal GST and C-terminal His6 tagged recombinant human CHK2 expressed in Escherichia coli cells at 10 uM relative to control. The procedure, abridged:
as §1

For test [5], the target named is Calcium/calmodulin-dependent protein kinase type 1 (Homo sapiens) (UniProt Q14012). The experiment in a line: Inhibition of N-terminal GST tagged recombinant human CaMK1 (2 end residues) expressed in Escherichia coli cells at 10 uM relative to control. The gist of the method:
as §1

The target of test [6] is T3, Aurora kinase A (Homo sapiens) (UniProt O14965).
T3 sequence (whole entry): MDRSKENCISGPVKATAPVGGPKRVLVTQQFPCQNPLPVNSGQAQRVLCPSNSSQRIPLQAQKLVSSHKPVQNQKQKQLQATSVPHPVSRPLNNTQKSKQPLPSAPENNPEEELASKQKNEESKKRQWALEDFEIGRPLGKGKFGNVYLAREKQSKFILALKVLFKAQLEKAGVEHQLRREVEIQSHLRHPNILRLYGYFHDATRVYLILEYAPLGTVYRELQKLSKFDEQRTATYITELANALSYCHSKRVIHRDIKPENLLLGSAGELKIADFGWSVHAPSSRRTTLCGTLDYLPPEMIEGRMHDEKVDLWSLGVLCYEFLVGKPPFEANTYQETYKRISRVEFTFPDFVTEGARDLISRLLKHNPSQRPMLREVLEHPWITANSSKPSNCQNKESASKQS
The experiment in a line: Inhibition of N-terminal His6 tagged recombinant human full length Aurora A expressed in Sf21 cells at 10 uM relative to control. The gist of the method: as §1

Chain of Serine/threonine-protein kinase Chk2 (Homo sapiens) (O96017 whole entry): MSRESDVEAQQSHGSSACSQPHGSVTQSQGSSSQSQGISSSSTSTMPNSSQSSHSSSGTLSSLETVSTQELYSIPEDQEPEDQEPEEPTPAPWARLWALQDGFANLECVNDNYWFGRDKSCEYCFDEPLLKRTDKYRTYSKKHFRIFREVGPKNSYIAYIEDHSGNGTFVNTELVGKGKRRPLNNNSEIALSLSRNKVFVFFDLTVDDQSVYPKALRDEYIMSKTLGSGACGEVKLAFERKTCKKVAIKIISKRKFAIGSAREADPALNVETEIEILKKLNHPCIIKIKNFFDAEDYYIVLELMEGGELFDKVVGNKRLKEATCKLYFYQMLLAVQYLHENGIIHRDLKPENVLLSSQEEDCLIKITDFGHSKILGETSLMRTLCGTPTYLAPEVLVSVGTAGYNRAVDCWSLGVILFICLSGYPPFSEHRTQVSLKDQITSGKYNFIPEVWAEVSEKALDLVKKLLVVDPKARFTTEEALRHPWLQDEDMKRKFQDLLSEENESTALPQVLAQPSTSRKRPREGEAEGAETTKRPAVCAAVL
Chain of Casein kinase I isoform delta (Homo sapiens) (P48730 whole entry, looked up, the tested form may be a part, canonical isoform): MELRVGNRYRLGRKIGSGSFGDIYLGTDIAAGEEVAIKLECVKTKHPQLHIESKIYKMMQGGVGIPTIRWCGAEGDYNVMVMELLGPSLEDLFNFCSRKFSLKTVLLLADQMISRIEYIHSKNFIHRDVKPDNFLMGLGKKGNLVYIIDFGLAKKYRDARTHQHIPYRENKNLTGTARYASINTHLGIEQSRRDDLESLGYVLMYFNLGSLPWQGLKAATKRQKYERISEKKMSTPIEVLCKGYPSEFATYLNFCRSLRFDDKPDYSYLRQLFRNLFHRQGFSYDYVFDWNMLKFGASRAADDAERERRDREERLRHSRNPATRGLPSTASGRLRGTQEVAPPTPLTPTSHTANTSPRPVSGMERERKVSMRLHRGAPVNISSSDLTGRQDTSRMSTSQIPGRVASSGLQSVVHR
Chain of Calcium/calmodulin-dependent protein kinase type 1 (Homo sapiens) (Q14012 whole entry, looked up): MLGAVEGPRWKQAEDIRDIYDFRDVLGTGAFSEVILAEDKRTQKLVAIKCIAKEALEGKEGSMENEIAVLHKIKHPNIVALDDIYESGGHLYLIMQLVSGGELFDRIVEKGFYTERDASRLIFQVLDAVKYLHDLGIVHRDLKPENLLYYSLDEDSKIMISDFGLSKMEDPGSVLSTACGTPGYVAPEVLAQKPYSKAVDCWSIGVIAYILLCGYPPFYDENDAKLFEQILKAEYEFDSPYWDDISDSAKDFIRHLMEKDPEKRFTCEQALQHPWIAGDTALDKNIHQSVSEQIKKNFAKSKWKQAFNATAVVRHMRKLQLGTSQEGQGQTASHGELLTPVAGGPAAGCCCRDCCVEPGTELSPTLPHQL

As for `N#Cc1c[nH]c2nc(N)nc(-c3ccc(S(N)(=O)=O)cc3)c12`, the Activity in test [1] is -40.9%. Further, the Ki in test [2] amounted to 80 nM. Besides, the inhibition in test [3], in test [4], in test [5] and in test [6] was over 80% in each case.

What is called Ki is a measure of affinity in units of concentration, obtained from inhibition or displacement. Broadly, the inhibition is the drop in the measured response relative to a control, in per cent.
